Read-outs that look alike come from different tables or passages of the source.

Data set [1] relates to DR5. In words: DR5 immunoblot, MDA-MB-468 cells. Format: cell-based. The following applies: MDA-MB-468, 24 h; for Effect on DDA-induced DR5 upregulation and oligomerization: with 2.5 μM dMtcyDTDO, 20 μM CEAPIN-A7, 10 μM KIRA-6, 10 μM AMG-44; for DR5 levels and disulfide bonding (electrophoretic mobility): non-reducing immunoblot, dFtcyDTDO 2.5 μM, Tunicamycin 500 ng/ml, PERKi alone.

A further data set concerns WM793 melanoma cells. Nature of the data set: MTT cell viability assay, WM793. Format: cell-based. The following applies: 72 h. The method, boiled down:
(§1)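 Cells in 10% FBS–DMEM were seeded at 7,500 per well and kept 24 h at 37°C, then exposed to test compound for 72 h at 37°C. After medium removal they received 0.5 mg/ml MTT in PBS for 1 h at 37°C. Formazan was dissolved in DMSO and absorbance read at 570 and 690 nm. At least quadruplicate technical and three biological replicates were run.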

A further data set concerns protein synthesis. In words: Protein synthesis assay. The format is cell-based. The following applies: 24 h pre-treatment, 2 h pulse.
For data set [2], the system named is MET. In words: MET/PCSK9 maturation. The format is cell-based. The settings on record: HepG2, PERKi alone 1 μM, 24 h. Put shortly: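 HepG2 cells were grown in 10% FBS–DMEM at 37°C and 5% CO₂, then treated for 24 h. Cell lysates were run on immunoblots, under reducing conditions for MET.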
The subject of data set [3] is MDA-MB-468 breast cancer cells. In words: MTT cell viability assay, MDA-MB-468. The format is cell-based. The settings on record: 72 h. The method, boiled down:
as §1

Data set [4] concerns MET. Nature of the data set: MET/PCSK9 maturation. The settings on record: MDA-MB-468, PERKi alone 1 μM, 24 h. Format: cell-based.
In data set [5] the test system is DR5. In words: DR5 immunoblot with autophagy/lysosome inhibitors. The settings on record: inhibitor alone, absence of DDA treatment, versus vehicle. Format: cell-based. For orientation: In western blotting, separated proteins are transferred to a membrane and probed.
For data set [6], the system named is DR5. Nature of the data set: DR5 immunoblot, T47D cells. The format is cell-based. The following applies: 2.5 μM, 24 h, reducing immunoblot.
The test system of a further data set is DcR2. In words: DcR2 immunoblot. The format is cell-based. The settings on record: after dFtcyDTDO treatment.
In data set [7] the test system is DR5. Nature of the data set: DR5 immunoblot, MCF10A cells. The format is cell-based. The settings on record: non-transformed MCF10A, 2.5 μM, 24 h, reducing immunoblot.
The test system of data set [8] is DR5. In words: DR5 immunoblot, HaCaT keratinocytes. The following applies: 2.5 μM, 24 h, reducing immunoblot. The format is cell-based, human.
Data set [9] can be described thus: Metabolic stability in human liver microsomes. The following applies: supplemented with NADPH (1 mM); substrate 10 μM; 1 mg/ml protein.
For a further data set, the system named is 012/LVM2/LR10 tumors. Nature of the data set: 012/LVM2/LR10 xenograft tumor study, H&E tumor histology. The settings on record: 10 mg/kg dMtcyDTDO, 20 days, mice bearing 012/LVM2/LR10 tumors, versus vehicle. Format: in vivo.

For `O=C(Nc1cnn(Cc2ccc(C(F)(F)F)cc2C(F)(F)F)c1)c1cc(-c2ccco2)on1` [CEAPIN-A7], the “Effect on DDA-induced DR5 upregulation and oligomerization” value in the data set on DR5 [1] is reported as “without effect”.
As to `O=S1(=O)CC2CCCCC2CS1` (stereo not drawn) [tcyDTDO], the “t1/2 in human liver microsomes” value is recorded as 11.9 min.
For the compound `Cn1cc(-c2ccc3c(c2)CCN3C(=O)Cc2cccc(C(F)(F)F)c2)c2c(N)ncnc21` [PERKi], the “Cell viability (MTT)” value (in the data set on WM793 melanoma cells (PERKi alone); in data set [3] (PERKi alone)) was “little effect on cell viability” throughout. In addition, the “Effect on dFtcyDTDO cytotoxicity (MTT)” value (in the data set with WM793 melanoma cells (combination with dFtcyDTDO); in data set [3] (combination with dFtcyDTDO)) was “strongly potentiated dFtcyDTDO cytotoxicity” each time. Also, the “Protein synthesis (3H-Leucine incorporation) in the presence of Tunicamycin” value in the data set with protein synthesis is “increased protein synthesis”. Moreover, the “Protein synthesis (3H-Leucine incorporation) in the presence of dFtcyDTDO” value with protein synthesis is given as “further decreased protein synthesis”. The “MET or PCSK9 processing” value with MET [2] and in the data set on MET [4] was “no effect on MET or PCSK9 processing” throughout. In the data set with DR5 [1], the “DR5 levels and disulfide bonding (electrophoretic mobility)” value (shortened to “DR5 levels and disulfide bonding”) was “no discernable effect”.
As for `CCN(CC)CCCC(C)Nc1ccnc2cc(Cl)ccc12` (stereo not drawn) [Chloroquine], the DR5 levels entry with DR5 [5] was “increased DR5 levels”.
Same read-out and setting: then `CO/C1=C\C(C)=C\[C@@H](C)[C@@H](O)[C@@H](C)C/C(C)=C/C=C/[C@H](OC)[C@@H]([C@@H](C)[C@@H](O)[C@H](C)[C@@]2(O)C[C@@H](O)[C@H](C)[C@@H](C(C)C)O2)OC1=O` [Bafilomycin A1], with “increased levels of monomeric and oligomeric DR5 isoforms”; and `CC(C)(O)CNc1ncc(-c2ccnc(Nc3ccnc(Cl)c3)n2)c(CC2CC2)n1` [VPS34i], with “increased DR5 expression to a similar extent as Bafilomycin”.
For `O=S1(=O)CC2CC(F)C(F)CC2CS1` (stereo not drawn) [dFtcyDTDO], the “t1/2 in human liver microsomes” value is reported as above 60 min. In the data set with DR5 [6], the DR5 levels entry is “increased DR5 levels”. Further, in the data set with DcR2, the DcR2 levels entry is on record as “upregulation of DcR2”. For the same compound, the “DR5 levels and disulfide bonding” value with DR5 [1] is “altered DR5 levels and disulfide bonding”. The DR5 levels entry with DR5 [7] is reported as “did not increase DR5 levels”. The DR5 levels result in the data set with DR5 [8] is on record as “did not increase DR5 levels”.
For the compound `CC(C)(C)c1nc(-c2ccc(NC(=O)Nc3cccc(C(F)(F)F)c3)c3ccccc23)c2c(N)nccn12` [KIRA-6], the “Effect on DDA-induced DR5 upregulation and oligomerization” value with DR5 [1] is “negated DR5 and TNFR1 upregulation by DDA treatment”.
Consider `CO[C@H]1C[C@@H]2CS(=O)(=O)SC[C@H]2C[C@@H]1OC` [dMtcyDTDO], for which, in [9], the “t1/2 in human liver microsomes” value is reported as 47.9 min. Besides, the DR5 levels entry in the data set on DR5 [7] and in the data set on DR5 [8] was “did not increase DR5 levels” each time. For the same compound, in the data set with 012/LVM2/LR10 tumors, the “Breast tumor tissue histology (H&E)” value was “extensive death of tumor tissue”.
Regarding Tunicamycin, the “DR5 levels and disulfide bonding” value in the data set on DR5 [1] is given as “increased DR5 levels without altering its mobility”.
Consider `Cc1ccc2cc(-c3c(C)ccc(C(=O)c4c(-c5ccccc5)n(C)n(-c5ccccc5)c4=O)c3N)ccc2n1` [AMG44], for which the “Effect on DDA-induced DR5 upregulation and oligomerization” value in the data set on DR5 [1] is “potentiated DDA-induced DR5 upregulation and oligomerization”.

Values taken from PMC11989202 (Molecular cancer research : MCR, 2025).
